Shown are actives, neighbours in structure and some others; about 4.6% of the full set was active somewhere.
HDAC3 inhib: inhibitors of human histone deacetylase 3 | recombinant HDAC3, fluorogenic peptide/trypsin coupled, fluorescence | 320,000 tested, 0.15% active | AID 2718 | inhibition, % at 8.3 µM | O15379; in the data active = inhibition above about 26%, passing the limit was not always enough; inconclusive = no clear call, values can overlap the other calls
Target sequence (O15379 whole entry, looked up): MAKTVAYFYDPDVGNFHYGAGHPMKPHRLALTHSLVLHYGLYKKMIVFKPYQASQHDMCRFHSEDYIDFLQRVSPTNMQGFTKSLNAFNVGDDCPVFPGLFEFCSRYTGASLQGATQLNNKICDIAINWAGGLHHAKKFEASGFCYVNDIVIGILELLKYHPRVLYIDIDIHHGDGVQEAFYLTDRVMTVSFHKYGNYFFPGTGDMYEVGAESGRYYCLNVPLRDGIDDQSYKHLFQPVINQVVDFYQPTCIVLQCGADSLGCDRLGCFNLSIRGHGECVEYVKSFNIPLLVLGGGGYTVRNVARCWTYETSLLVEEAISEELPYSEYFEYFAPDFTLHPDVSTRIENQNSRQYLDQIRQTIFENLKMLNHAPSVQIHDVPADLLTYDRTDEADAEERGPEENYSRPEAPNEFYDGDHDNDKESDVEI
UCH37 DUB inh: blocks the human deubiquitinase UCH37. Q9Y5K5. purified proteasome/UCH37, Ub-AMC cleavage fluorescence. inhibition, % (test concentration not listed). 330,000 tested, 0.33% active. AID 588478;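 active = mean inhibition over replicate wells above about 20%, limit read from the data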;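 note: 0% = compound-free wells with enzyme and 100% = wells lacking proteasome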
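Material: Human UCH37 enzyme supplied as purified proteasome complex | Schedule: 30 min preincubation with enzyme, 25 min cleavage at room temperature | Detection: AMC fluorescence 355/460 nm | Measure: % inhibition of Ub-AMC cleavage fluorescence | Controls: Wells without proteasome as full block, compound-free enzyme plus substrate as uninhibited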
FAS-TE inh: inhibitors of human fatty acid synthase thioesterase domain; P49327; AID 602261; inhibition, % at 15 µM; recombinant FAS-TE, OMFH fluorogenic substrate, fluorescence endpoint; 360,000 tested, 0.67% active;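 active = compounds whose normalised, plate-corrected inhibition of enzyme fluorescence in the single-dose primary screen is 50% or more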;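 note: 0% = DMSO with enzyme and 100% = substrate without enzyme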
ALR inh: inhibitors of human sulfhydryl oxidase ALR | P55789 | purified ALR, DTT oxidation, H2O2 HRP-luminol luminescence | inhibition, % (test concentration not listed) | 290,000 tested, 3.8% active | AID 485317;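 active = mean replicate inhibition above about 79%, with every replicate also reaching it, limit read from the data; inconclusive = only one of the two criteria met; inactive = mean below limit and not every replicate reaching it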
Target sequence (P55789 whole entry, looked up): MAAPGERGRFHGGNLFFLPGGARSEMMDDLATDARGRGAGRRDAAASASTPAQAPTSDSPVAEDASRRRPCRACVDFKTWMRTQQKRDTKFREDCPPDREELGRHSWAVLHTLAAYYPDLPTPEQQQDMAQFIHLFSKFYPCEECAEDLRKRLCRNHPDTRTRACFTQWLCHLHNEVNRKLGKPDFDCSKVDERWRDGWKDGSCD
Rtt109 HAT inh: C. albicans Rtt109 histone acetyltransferase inhibition | purified Rtt109/Vps75, ThioGlo CoA-SH fluorescence, 4 h | inhibition, % at 34.9 µM | 330,000 tested, 0.16% active;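 active = inhibition of at least 50% in every replicate; inconclusive = best replicate reaches 50% inhibition but some replicates fall short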
M18AAP inhibitor: PfM18AAP enzyme inhibition. recombinant PfM18AAP, H-Glu-NHMec fluorogenic cleavage. inhibition, % at 7.35 µM. 290,000 tested, 1.2% active;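 active = inhibition above the campaign mean inhibition over all tested compounds plus 3 SD, cut at about 28% in these data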;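 note: 0% = plate median of test compound wells and 100% = 2 mM ZnCl2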
* hit, by the source's call; i = inactive; ? = inconclusive; · = not tested or not shown.

SMILES | HDAC3 inhib | UCH37 DUB inh | FAS-TE inh | ALR inh | Rtt109 HAT inh | M18AAP inhibitor
CC(=O)CC(=O)Nc1ccc(Nc2ccccc2)cc1 | 12.0 | 3.5 | -8.2 | 99.3* | -7.6 | 2.4
Cc1cc(NC(=O)c2ccc(S(=O)(=O)Nc3ccccc3)cc2)no1 | 0.2 | 2.6 | -2.6 | 98.3* | 7.1 | -0.7
O=[N+]([O-])c1ccc(C=NN2CCCCCC2)cc1 | · | 1.5 | 19.5 | · | -3.5 | ·
N=c1c(S(=O)(=O)c2ccc(Cl)cc2)cc2c(=O)n3ccccc3nc2n1C1CCCCC1 | -2.2 | -4.1 | 64.8* | · | -19.2 | 2.4
COc1cc(C=NNC(=O)COc2ccc(C)cc2)ccc1OC(=O)c1cccs1 | · | 2.6 | · | · | · | ·
Cc1[nH][nH]c(=O)c1C(c1ccc(O)c(Br)c1)c1c(C)[nH][nH]c1=O | -1.4 | 2.9 | -1.1 | 70.4 | 1.2 | 27.5
O=C(NN=Cc1ccc(F)cc1)c1cc(-c2ccccn2)nc2ccccc12 | · | -2.2 | · | · | · | ·
c1ccc2c(c1)CCC2=NNc1nc2ccccc2[nH]1 | · | 3.8 | · | · | · | ·
Cc1ccccc1NC1C=CS(=O)(=O)C1 (centres undefined) | 3.3 | -1.2 | -7.0 | 40.1 | 3.6 | -5.8
Cc1[nH]nc(SCC(=O)NCc2ccccc2)c1[N+](=O)[O-] | · | · | -7.1 | · | -4.2 | -7.3
COc1ccc2[nH]c3c(=S)nc[nH]c3c2c1 | ? | -9.6 | -1.5 | 99.3* | -2.4 | 1.8
CCOC(=O)c1c(CSc2ccccc2)n(C)c2cc(Br)c(O)c(CN(C)C)c12 | -1.3 | 3.7 | -15.9 | 83.6* | 20.8 | 12.1
O=C(NCCN1CCN(c2ccccc2)CC1)C1CCCN(S(=O)(=O)c2cnc[nH]2)C1 (centres undefined) | -3.7 | 2.0 | -11.9 | 97.1* | -0.1 | 0.0
Cc1ccc(CCC(=O)Nc2ccc(Cl)cc2)o1 | 1.1 | 5.7 | 3.0 | 13.5 | 8.1 | -6.4
CCOC(=O)c1c2ccccc2[n+]([O-])n1[C@@H](C)C(N)=O | -5.2 | 32.3* | -10.2 | 22.1 | 8.1 | ·
Fc1ccc(NC(=S)N2CCCc3ccccc32)cc1 | -3.0 | -1.0 | -3.4 | 88.9* | 4.5 | -3.6
CCOC(=O)c1c(/N=C/c2cc([N+](=O)[O-])ccc2O)sc(C)c1C | -6.9 | · | -9.7 | 97.6* | -18.0 | 25.9
CN(C)C=Nc1cc(=O)[nH]c(=O)n1C | · | -1.6 | · | · | · | ·
COc1ccccc1C(=O)CSc1nccn1C | -0.1 | 2.7 | -1.0 | · | 53.8* | -0.2
O=C(NCC1CCCO1)c1ccc2c(c1)N(Cc1ccc(F)cc1)CCS2 (centres undefined) | -19.2 | i | 6.2 | 98.6* | -34.9 | 2.9
NC1=NC(=O)/C(=C\c2ccc(O)c([N+](=O)[O-])c2)S1 | -1.8 | 23.6* | -1.2 | -11.8 | 24.5 | 4.1
Nc1c(C(=O)NN=Cc2cccnc2)oc2nc(-c3ccco3)cc(-c3ccco3)c12 | · | -13.1 | · | · | · | ·
COC(=O)CSc1nc2sc3c(c2c(=O)n1C1CCCCC1)CCN(C)C3 | 3.5 | · | · | 91.9* | · | 12.9
Cc1cc(C)n(CCc2nc(-c3ccc(C)o3)cs2)n1 | -0.4 | 5.8 | -2.8 | 95.2* | -1.0 | -122.9
O=C(O)c1ccc(NC2=C/C(=N/S(=O)(=O)c3cccs3)c3ccccc3C2=O)cc1 | · | · | 13.6 | · | · | ·
SMILES | HDAC3 inhib | UCH37 DUB inh | FAS-TE inh | ALR inh | Rtt109 HAT inh | M18AAP inhibitor
CCN1c2ccccc2NC2N=C(OC)C(c3ccccc3)C21 (centres undefined) | 2.3 | 1.4 | -43.0 | 98.6* | -4.1 | 5.0
CCOc1cc(C=NO)cc(Br)c1OCC(=O)NCc1ccccc1 | · | 5.7 | · | · | · | ·
O=C(CSc1ccc2ccccc2c1)Nc1nc2ccccc2[nH]1 | 3.0 | 2.4 | 1.3 | · | 3.1 | -0.5
Cn1nccc1C(=O)N/N=C/c1c(O)ccc2ccccc12 | 2.0 | · | 1.9 | 2.3 | -48.6 | 28.2*
CCOc1cc(/C=N/n2c(C)nnc2C)ccc1O | -1.0 | · | -6.2 | 93.8* | 0.2 | 4.2
COc1ccc2c(c1)[C@H]1[C@H](CO2)[C@H](c2ccccc2)[C@]2(C)C(=O)N[C@@H](C)C(=O)N12 | -5.3 | · | · | -2.9 | · | ·
Cc1sc2nc(CSc3nc4ccccc4s3)[nH]c(=O)c2c1C | -2.1 | 2.5 | · | 98.8* | · | 12.1
COc1ccccc1C(=O)n1nc(-c2ccco2)nc1SC | 5.3 | 5.4 | 1.0 | 98.1* | -1.3 | -0.5
Cn1c(=O)[nH]c(NCCc2ccc(O)cc2)c([N+](=O)[O-])c1=O | -0.9 | 13.6 | -1.4 | 80.7* | -0.1 | ·
Cc1ccsc1C=Nn1c(-c2cccnc2)n[nH]c1=S | · | 3.6 | · | · | · | ·
Cc1ccc(-c2nc(SCC(=O)N(C)C3CCS(=O)(=O)C3)[nH]c2-c2ccc(C)cc2)cc1 (centres undefined) | 8.0 | -7.7 | 21.2 | 97.8* | -1.4 | 1.3
Cc1oc(-c2cccs2)nc1CS(=O)CC(=O)NCCc1ccccc1 (centres undefined) | · | 1.2 | -0.9 | 98.4* | -7.4 | 2.6
O=C(Cn1ccccc1=S)c1ccc(Cl)c(Cl)c1 | 7.1 | 5.2 | 7.2 | 24.0 | · | ·
CCOc1ccc(N2CSC3=C(C#N)C(c4ccco4)CC(=O)N3C2)cc1 (centres undefined) | -2.2 | 1.0 | -5.0 | 8.8 | -1.1 | 32.7*
COc1cc(CNc2ncc(-c3ccc(Cl)cc3)n2C)cc(OC)c1OC | -12.7 | 3.7 | 0.6 | 94.6* | -2.0 | 1.8
CN(C)c1ccc(NS(=O)(=O)c2ccc(-c3csnn3)cc2)cc1 | 11.0 | 5.2 | 4.7 | 98.8* | · | 17.8
COC(CNC(=O)c1ccc2c3c(onc13)-c1ccccc1C2=O)OC | 7.3 | 20.1* | 4.9 | -6.3 | -6.7 | 5.1
Cc1ccc(O)c(-c2cc3ccccc3[nH]2)c1 | -30.3 | -65.0 | 11.3 | 98.6* | -3.2 | 17.2
COc1ccc(C=Nn2cnnc2SCc2ccc(OC)cc2)cc1 | · | 0.6 | · | · | · | ·
CN(C)/C=C1/C=C(c2ccccc2)OC1=O | 4.9 | 16.9 | -3.1 | 98.7* | -10.2 | 1.6
Cn1c(CSCc2ccc(F)cc2)n[nH]c1=S | 4.6 | 1.9 | -5.8 | 6.5 | 3.7 | 13.8
O=C(NN=C/C=C/c1ccccc1)c1ccncc1 | · | 3.4 | · | · | · | ·
CNc1cc(-n2nc(C)cc2-c2ccccc2)ncn1 | 1.4 | 0.5 | -8.3 | -3.5 | 9.6 | -4.1
NC(=NOC(=O)CC1CCCCC1)c1cccc([N+](=O)[O-])c1 | · | 0.9 | · | · | · | ·
CC(=NNS(=O)(=O)c1ccc(Cl)cc1)c1cccc(NC(=O)c2ccncc2)c1 | · | 4.1 | · | · | · | ·
Cc1ccc(S(=O)(=O)N(C)/N=C/C=C/c2ccccc2)cc1 | · | · | -6.5 | · | 2.7 | 0.6
CCCCCCCCCCCCCCCC[N+](C)(C)CCN(Cc1ccc(OC)cc1)c1ncccn1 | 62.7* | 26.5* | -127.5 | 19.4 | 87.7* | ·
Cc1ccc(N2C(=O)C(CC(=O)Nc3cccc(F)c3)N(C3CC3)C2=O)cc1 (centres undefined) | 6.1 | 2.2 | -2.3 | 78.5* | -1.3 | 0.8

From PubChem BioAssay
